1 molecule from ChEMBL document CHEMBL4371095, “Triazole-Based Inhibitors of the Wnt/β-Catenin Signaling Pathway Improve Glucose and Lipid Metabolisms in Diet-Induced Obese Mice” (J Med Chem, 2019) can be followed below.

Calls of active or inactive are those of the source. The rule behind the calls is not given here.

Series [1] relates to Mus musculus. In words: Effect on hepatic ACAT2 mRNA level in normal chow diet fed C57BL/6J mouse at 40 mg/kg, ip administered every 2 days for 11 weeks by qPCR analysis. Format: ADME, organism-based. As to conditions: in vivo. An outline of the steps:
(§1)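 Male mice, 8 weeks old, kept on normal chow throughout and dosed i.p. every 2 days in corn oil vehicle for 11 weeks. Body weight gain, liver/body weight ratio, and liver mRNA of the indicated genes were measured at sacrifice; mean ± SEM, n = 5 per group where stated.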

Series [2] is described as follows: Toxicity in high fat diet fed C57BL/6J mouse assessed as serum LDH level at 40 mg/kg, ip administered every 2 days for 11 weeks (reference value: 469 +/- 67 U/L). Format: organism-based. As to conditions: in vivo.
Series [3] relates to Mus musculus. In words: Effect on hepatic G6pase mRNA level in normal chow diet fed C57BL/6J mouse at 40 mg/kg, ip administered every 2 days for 11 weeks by qPCR analysis. It is filed as ADME, organism-based. As to conditions: in vivo. An outline of the steps: as §1
For orientation: Real-time PCR tracks product formation cycle by cycle.

Series [4] concerns Mus musculus. In words: Decrease in hepatic […] mRNA level in high fat diet fed C57BL/6J mouse at 40 mg/kg, ip administered every 2 days for 11 weeks by qPCR analysis. Format: functional, organism-based. An outline of the steps:
(§2)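 Male mice, 8 weeks old, fed a 45% kcal fat diet for 6 weeks, then dosed i.p. every 2 days in corn oil vehicle for 11 weeks. Liver mRNA of the indicated genes was quantified at sacrifice; mean ± SEM, n = 5 per group.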

Series [5] relates to HEK293. The experiment in a line: Inhibition of Wnt (unknown origin)/FLAG-tagged human beta-catenin S33Y mutant signaling expressed in HEK293 cells harboring TCF/LEF-responsive luciferase at 100 nM measured after 24 hrs by luciferase reporter gene assay. It is filed as cell-based. In outline:
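HEK293 cells were transfected for 16 h with TOPFlash or FOPFlash, Renilla, and pcDNA3 wild-type or S33Y β-catenin. Compound was then added for a further 24 h. Firefly/Renilla dual-luciferase ratio was the read-out.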
(A reporter such as luciferase makes a cellular process visible.)

The nature of series [6]: Toxicity in high fat diet fed C57BL/6J mouse assessed as serum ALT level at 40 mg/kg, ip administered every 2 days for 11 weeks (reference value: 63.3 +/- 26.9 U/L). It is filed as organism-based. As to conditions: in vivo.
Series [7] concerns Mus musculus. In words: Antidiabetic activity in high fat diet fed C57BL/6J mouse assessed as improvement in glucose tolerance at 40 mg/kg, ip administered every 2 days for 11 weeks followed by glucose-challenge and measured up to 120 mins by IPGTT. It is filed as functional, organism-based. An outline of the steps:
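Male mice, 8 weeks old, fed a 45% kcal fat diet for 6 weeks, then dosed i.p. every 2 days in corn oil vehicle alongside the continued diet. IPGTT was done before and at the end of treatment: 6–8 h fast, then glucose 2 g/kg i.p. in saline. Tail-vein blood glucose was read by glucometer over time, and AUC was derived; mean ± SEM, n = 5 per group.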

In another series the test system is SW480. The experiment in a line: Inhibition of Wnt/beta-catenin signaling in human SW480 cells harboring APC mutant at 50 nM after 24 hrs by luciferase reporter gene assay. Format: cell-based.
Series [8] concerns Mus musculus. In words: Decrease in hepatic PEPCK mRNA level in high fat diet fed C57BL/6J mouse at 40 mg/kg, ip administered every 2 days for 11 weeks by qPCR analysis. It is filed as functional, organism-based. An outline of the steps:
as §2

The species entered for series [9] is Mus musculus. In words: Inhibition of Wnt/beta-catenin/Axin signaling in mouse hepatocytes assessed as decrease in ACAA1A mRNA level at 5 uM by qPCR analysis. Format: cell-based. An outline of the steps:
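Normal mouse hepatocytes were treated with 5 μM compound, and lipogenic and gluconeogenic gene mRNA was measured by qPCR; mean ± S.D. of triplicates.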

Series [10] deals with Mus musculus. The experiment in a line: Decrease in serum cholesterol level in high fat diet fed C57BL/6J mouse at 40 mg/kg, ip administered every 2 days for 11 weeks. It is filed as functional, organism-based. In outline:
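Male mice, 8 weeks old, 24–27 g, given a 45% kcal fat diet for 6 weeks, then dosed i.p. every 2 days in corn oil vehicle with the diet continued. Sacrifice was about 24 h after the last dose. Liver was examined by H&E. Liver and serum triglyceride were measured by kit. Serum chemistry was included, and liver/body weight ratio was calculated.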

A short description of series [11]: Toxicity in high fat diet fed C57BL/6J mouse assessed as serum uric acid level at 40 mg/kg, ip administered every 2 days for 11 weeks (reference value: 6.3 +/- 0.5 mg/dl). As to conditions: in vivo. Format: organism-based.
The subject of series [12] is HEK293. In words: Inhibition of Wnt3a activated Wnt/beta-catenin/Axin signaling (unknown origin) expressed in HEK293 cells assessed as stabilization of Axin1 protein at 1 to 10 uM after 2 hrs by Western blot method. Format: cell-based. As to conditions: Homo sapiens. In outline:
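HEK293 cells stimulated with WNT3a were treated with compound for 2 h. Cells were lysed in 10 mM HEPES, 100 μM EDTA, 10 mM KCl, 0.5% NP40, protein was quantified by BCA, and β-catenin and Axin1 were resolved on 10% SDS-PAGE and immunoblotted.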
For orientation: Immunoblotting shows a protein as a band on a membrane.

Series [13] can be described thus: Toxicity in normal chow diet fed C57BL/6J mouse assessed as serum LDH level at 40 mg/kg, ip administered every 2 days for 11 weeks (reference value: 324 +/- 63.5 U/L). Format: organism-based. As to conditions: in vivo.
A short description of series [14]: Toxicity in normal chow diet fed C57BL/6J mouse assessed as serum ALT level at 40 mg/kg, ip administered every 2 days for 11 weeks (reference value: 20 +/- 5.1 U/L). It is filed as organism-based. As to conditions: in vivo.
A short description of series [15]: Toxicity in normal chow diet fed C57BL/6J mouse assessed as serum total bilirubin level at 40 mg/kg, ip administered every 2 days for 11 weeks (reference value: 0.2 mg/dl). It is filed as organism-based. Conditions: in vivo.
Series [16] can be described thus: Toxicity in normal chow diet fed C57BL/6J mouse assessed as serum cholesterol level at 40 mg/kg, ip administered every 2 days for 11 weeks (reference value: 183 +/- 16.6 mg/dl). Conditions: in vivo. Format: organism-based.
The test system of series [17] is Mus musculus. In words: Decrease in hepatic Glp1 mRNA level in high fat diet fed C57BL/6J mouse at 40 mg/kg, ip administered every 2 days for 11 weeks by qPCR analysis. Format: functional, organism-based. An outline of the steps: as §2
A short description of series [18]: Toxicity in high fat diet fed C57BL/6J mouse assessed as serum total bilirubin level at 40 mg/kg, ip administered every 2 days for 11 weeks (reference value: 0.2 mg/dl). It is filed as organism-based. Conditions: in vivo.
Series [19] deals with Mus musculus. In words: Decrease in hepatic FGF21 mRNA level in high fat diet fed C57BL/6J mouse at 40 mg/kg, ip administered every 2 days for 11 weeks by qPCR analysis. It is filed as functional, organism-based. In outline: as §2
The test system of series [20] is HEK293. In words: Inhibition of Wnt/beta-catenin signaling (unknown origin) expressed in HEK293 cells harboring TCF/LEF-responsive luciferase assessed as luminescence at 20 nM measured after 24 hrs by luciferase reporter gene assay relative to control. It is filed as cell-based. The arrangement: scale not given: the % may be the effect or the level left. Conditions: Homo sapiens. An outline of the steps:
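HEK293 cells carrying siRNA knockdown of GSK3β, Axin or CK1α (36 h transfection) were treated with or without 20 nM compound for 24 h. TCF/LEF reporter luminescence was read relative to control, mean ± S.D., n = 3.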

Series [21] can be described thus: Inhibition of Wnt3a activated Wnt/beta-catenin signaling (unknown origin) expressed in HEK293 cells harboring TCF/LEF-responsive luciferase preincubated with cells followed by Wnt3a addition and measured after 24 hrs by luciferase reporter gene assay. Format: cell-based. Conditions: Homo sapiens. In outline:
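HEK293 cells stably carrying TOPFlash/GFP were plated at 2000/well in DMEM with 10% FBS and kept overnight at 37 °C. Compound was pin-transferred, then recombinant human Wnt-3a was added (200 ng/mL working stock). After 24 h at 37 °C, ONE-Glo luminescence was read after 30 min. IC50 is mean ± SE from three independent experiments.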

For a further series, the target named is Axin-1 (Homo sapiens) (UniProt O15169). In words: Binding affinity to Axin1 (unknown origin) by SPR analysis.
Sequence of Axin-1 (Homo sapiens) (O15169 whole entry): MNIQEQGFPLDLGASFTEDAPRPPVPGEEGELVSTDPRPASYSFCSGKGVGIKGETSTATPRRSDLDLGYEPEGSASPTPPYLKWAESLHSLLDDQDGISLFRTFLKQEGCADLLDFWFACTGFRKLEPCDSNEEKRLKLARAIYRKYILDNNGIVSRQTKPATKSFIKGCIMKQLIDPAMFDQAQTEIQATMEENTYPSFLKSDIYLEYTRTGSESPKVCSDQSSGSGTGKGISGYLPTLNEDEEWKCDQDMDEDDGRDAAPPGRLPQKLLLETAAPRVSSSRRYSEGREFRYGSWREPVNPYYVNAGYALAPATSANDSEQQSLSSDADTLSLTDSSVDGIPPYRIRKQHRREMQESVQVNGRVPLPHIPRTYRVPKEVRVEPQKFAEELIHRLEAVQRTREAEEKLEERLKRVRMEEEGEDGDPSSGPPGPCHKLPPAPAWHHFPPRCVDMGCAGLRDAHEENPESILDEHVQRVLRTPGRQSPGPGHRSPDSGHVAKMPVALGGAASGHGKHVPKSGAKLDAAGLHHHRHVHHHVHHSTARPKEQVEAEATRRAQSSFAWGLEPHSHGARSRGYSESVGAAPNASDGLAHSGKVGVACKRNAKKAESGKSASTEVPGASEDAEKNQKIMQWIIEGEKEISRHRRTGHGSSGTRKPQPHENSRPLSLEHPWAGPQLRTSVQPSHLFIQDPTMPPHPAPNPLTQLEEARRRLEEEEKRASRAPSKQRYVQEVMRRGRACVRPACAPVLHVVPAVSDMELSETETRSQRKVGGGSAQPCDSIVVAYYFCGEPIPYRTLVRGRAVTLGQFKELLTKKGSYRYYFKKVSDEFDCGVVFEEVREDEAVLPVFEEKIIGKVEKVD

What is called IC50 is the concentration that inhibits the measured activity by half. In the case of `Cc1ccccc1-n1nnc(C(=O)Nc2ccc3ccccc3n2)c1C`, the Activity entry in the series on Mus musculus [1] is “Non-Toxic”; in series [2], 313 U/L; in the series on Mus musculus [3] it was “Non-Toxic”; in [6] it was 21 U/L; in series [11], 4.8 mg/dL; in series [13] it was 190 U/L. For the same molecule, the Activity worked out at 12.8 U/L in [14]; 0.2 mg/dL in series [15]; 194 mg/dL in [16]; 0.2 mg/dL in series [18]; 40% in the series on HEK293 [20]. The outcome in the series with Mus musculus [4], with Mus musculus [7], in the series on Mus musculus [8], in the series with Mus musculus [10], in the series on Mus musculus [17] and in the series with Mus musculus [19] was Active. In addition, the inhibition result in the series on HEK293 [5], with SW480, in the series filed under Mus musculus [9] and with HEK293 [12] was “Active” in each case. The molecule further came in with an IC50 in series [21] of 4.1 nM. Also, the result on Axin-1 (Homo sapiens) was inactive.
